Source: ChEMBL document CHEMBL1833921, “Synthesis and biological evaluation of phenstatin metabolites” (Bioorg Med Chem, 2011)

Experiments:
[1] = system: SF-295; assay: Cytotoxicity against human SF295 cells after 48 hrs by sulforhodamine B assay; assay type: functional; conditions: SF-295, 48 h
[2] = Cell cycle arrest in mouse DA1-3b cells assessed as accumulation at G1 phase at 10^-6 M after 24 hrs using propidium iodide staining by cytofluorometry (reference value: 52.2 %); assay type: functional, cell-based
Summary of the method: (§1)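 DA1-3b murine leukemia cells were exposed to the compound for 24 h. They were then stained in a solution containing propidium iodide (50 µg/mL) and RNase A (0.5 mg/mL) and analysed on a FACScan cytofluorometer. The percentage of cells in each cell-cycle phase was reported, with several compound concentrations tested.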

[3] = system: SN12C; assay: Cytotoxicity against human SN12C cells after 48 hrs by sulforhodamine B assay; assay type: functional
[4] = system: A498; assay: Cytotoxicity against human A498 cells after 48 hrs by sulforhodamine B assay; assay type: functional; conditions: A498, 48 h
[5] = system: RXF 393; assay: Cytotoxicity against human RXF393 cells after 48 hrs by sulforhodamine B assay; assay type: functional; conditions: RXF 393, 48 h
[6] = Cell cycle arrest in mouse DA1-3b cells assessed as accumulation at S phase at 10^-4 M after 24 hrs using propidium iodide staining by cytofluorometry (reference value: 28.0 %); assay type: functional, cell-based; summary of the method: as §1
[7] = Cell cycle arrest in mouse DA1-3b cells assessed as accumulation at sub-G1 phase at 10^-6 M after 24 hrs using propidium iodide staining by cytofluorometry (reference value: 0.7 %); assay type: functional, cell-based; summary of the method: as §1
[8] = system: SK-OV-3; assay: Cytotoxicity against human SKOV3 cells after 48 hrs by sulforhodamine B assay; assay type: functional; conditions: SK-OV-3, 48 h
[9] = system: K562; assay: Cytotoxicity against human K562 cells after 48 hrs by sulforhodamine B assay; assay type: functional; conditions: K562, 48 h
[10] = Cell cycle arrest in mouse DA1-3b cells assessed as accumulation at G1 phase at 10^-5 M after 24 hrs using propidium iodide staining by cytofluorometry (reference value: 52.2 %); assay type: functional, cell-based; summary of the method: as §1
[11] = Cell cycle arrest in mouse DA1-3b cells assessed as accumulation at sub-G1 phase at 10^-5 M after 24 hrs using propidium iodide staining by cytofluorometry (reference value: 0.7 %); assay type: functional, cell-based; summary of the method: as §1
[12] = system: UO-31; assay: Cytotoxicity against human UO31 cells after 48 hrs by sulforhodamine B assay; assay type: functional; conditions: UO-31, 48 h
[13] = system: M14; assay: Cytotoxicity against human M14 cells after 48 hrs by sulforhodamine B assay; assay type: functional; conditions: M14, 48 h
[14] = system: DU-145; assay: Cytotoxicity against human DU145 cells after 48 hrs by sulforhodamine B assay; assay type: functional; conditions: DU-145, 48 h
[15] = system: NCI-H522; assay: Cytotoxicity against human NCI-H522 cells after 48 hrs by sulforhodamine B assay; assay type: functional; conditions: NCI-H522, 48 h
[16] = system: HCC 2998; assay: Cytotoxicity against human HCC2998 cells after 48 hrs by sulforhodamine B assay; assay type: functional; conditions: HCC 2998, 48 h
[17] = Cell cycle arrest in mouse DA1-3b cells assessed as accumulation at S phase at 10^-5 M after 24 hrs using propidium iodide staining by cytofluorometry (reference value: 28.0 %); assay type: functional, cell-based; summary of the method: as §1
[18] = system: OVCAR-3; assay: Cytotoxicity against human OVCAR3 cells after 48 hrs by sulforhodamine B assay; assay type: functional; conditions: OVCAR-3, 48 h
[19] = system: NCI-H460; assay: Cytotoxicity against human NCI-H460 cells after 48 hrs by sulforhodamine B assay; assay type: functional; conditions: NCI-H460, 48 h
[20] = system: NCI/ADR-RES; assay: Cytotoxicity against human NCI/ADR-RES cells after 48 hrs by sulforhodamine B assay; assay type: functional
[21] = Inhibition of bovine brain tubulin polymerization after 30 mins by turbidimetry analysis; set-up: species or system Bos taurus
Summary of the method: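 Lyophilized bovine brain tubulin (97%) reconstituted to 5 mg/mL in 80 mM PIPES pH 6.9, 2 mM MgCl₂, 0.5 mM EGTA, 1.0 mM GTP and 5% glycerol. Compound in DMSO was added to this solution in a quartz cuvette at 0 °C. Assembly was followed as the rise in absorbance at 340 nm at 37 °C. IC₅₀ is the molar concentration halving the extent of assembly after 30 min.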

[22] = system: SK-MEL-28; assay: Cytotoxicity against human SK-MEL-28 cells after 48 hrs by sulforhodamine B assay; assay type: functional; conditions: SK-MEL-28, 48 h
[23] = system: EKVX; assay: Cytotoxicity against human EKVX cells after 48 hrs by sulforhodamine B assay; assay type: functional
[24] = system: MDA-MB-231; assay: Cytotoxicity against human MDA-MB-231/ATCC cells after 48 hrs by sulforhodamine B assay; assay type: functional; conditions: MDA-MB-231, 48 h
[25] = Cell cycle arrest in mouse DA1-3b cells assessed as accumulation at G2/M phase at 10^-4 M after 24 hrs using propidium iodide staining by cytofluorometry (reference value: 18.0 %); assay type: functional, cell-based; summary of the method: as §1
[26] = system: UACC-62; assay: Cytotoxicity against human UACC62 cells after 48 hrs by sulforhodamine B assay; assay type: functional; conditions: UACC-62, 48 h
[27] = system: COLO 205; assay: Cytotoxicity against human COLO205 cells after 48 hrs by sulforhodamine B assay; assay type: functional; conditions: COLO 205, 48 h
[28] = Cell cycle arrest in mouse DA1-3b cells assessed as accumulation at sub-G1 phase at 10^-4 M after 24 hrs using propidium iodide staining by cytofluorometry (reference value: 0.7 %); assay type: functional, cell-based; summary of the method: as §1
[29] = system: Hs-578T; assay: Cytotoxicity against human HS578T cells after 48 hrs by sulforhodamine B assay; assay type: functional
[30] = system: MDA-MB-435; assay: Cytotoxicity against human MDA-MB-435 cells after 48 hrs by sulforhodamine B assay; assay type: functional; conditions: MDA-MB-435, 48 h
[31] = system: CCRF-CEM; assay: Cytotoxicity against human CCRF-CEM cells after 48 hrs by sulforhodamine B assay; assay type: functional
[32] = Cell cycle arrest in mouse DA1-3b cells assessed as accumulation at G2/M phase at 10^-6 M after 24 hrs using propidium iodide staining by cytofluorometry (reference value: 18.0 %); assay type: functional, cell-based; summary of the method: as §1
[33] = Cell cycle arrest in mouse DA1-3b cells assessed as accumulation at G1 phase at 10^-4 M after 24 hrs using propidium iodide staining by cytofluorometry (reference value: 52.2 %); assay type: functional, cell-based; summary of the method: as §1
[34] = system: HCT-15; assay: Cytotoxicity against human HCT15 cells after 48 hrs by sulforhodamine B assay; assay type: functional; conditions: HCT-15, 48 h
[35] = system: CAKI-1; assay: Cytotoxicity against human Caki1 cells after 48 hrs by sulforhodamine B assay; assay type: functional; conditions: CAKI-1, 48 h
[36] = system: A549; assay: Cytotoxicity against human A549 cells after 48 hrs by sulforhodamine B assay; assay type: functional; conditions: A549, 48 h
[37] = system: MCF7; assay: Cytotoxicity against human MCF7 cells after 48 hrs by sulforhodamine B assay; assay type: functional; conditions: MCF7, 48 h
[38] = system: HL-60; assay: Cytotoxicity against human HL60 cells after 48 hrs by sulforhodamine B assay; assay type: functional; conditions: HL-60, 48 h
[39] = Cell cycle arrest in mouse DA1-3b cells assessed as accumulation at S phase at 10^-6 M after 24 hrs using propidium iodide staining by cytofluorometry (reference value: 28.0 %); assay type: functional, cell-based; summary of the method: as §1
[40] = system: SK-MEL-2; assay: Cytotoxicity against human SK-MEL-2 cells after 48 hrs by sulforhodamine B assay; assay type: functional; conditions: SK-MEL-2, 48 h
[41] = system: A549; assay: Cytotoxicity against human A549/ATCC cells after 48 hrs by sulforhodamine B assay; assay type: functional; conditions: A549, 48 h
[42] = system: NCI-H322M; assay: Cytotoxicity against human NCI-H322M cells after 48 hrs by sulforhodamine B assay; assay type: functional
[43] = system: OVCAR-4; assay: Cytotoxicity against human OVCAR4 cells after 48 hrs by sulforhodamine B assay; assay type: functional; conditions: OVCAR-4, 48 h
[44] = system: SF-539; assay: Cytotoxicity against human SF539 cells after 48 hrs by sulforhodamine B assay; assay type: functional; conditions: SF-539, 48 h
[45] = system: SF-268; assay: Cytotoxicity against human SF268 cells after 48 hrs by sulforhodamine B assay; assay type: functional; conditions: SF-268, 48 h
[46] = system: HCT-116; assay: Cytotoxicity against human HCT116 cells after 48 hrs by sulforhodamine B assay; assay type: functional; conditions: HCT-116, 48 h
[47] = system: KM12; assay: Cytotoxicity against human KM12 cells after 48 hrs by sulforhodamine B assay; assay type: functional; conditions: KM12, 48 h
[48] = system: OVCAR-5; assay: Cytotoxicity against human OVCAR5 cells after 48 hrs by sulforhodamine B assay; assay type: functional; conditions: OVCAR-5, 48 h
[49] = system: HT-29; assay: Cytotoxicity against human HT29 cells after 48 hrs by sulforhodamine B assay; assay type: functional; conditions: HT-29, 48 h
[50] = Cell cycle arrest in mouse DA1-3b cells assessed as accumulation at G2/M phase at 10^-5 M after 24 hrs using propidium iodide staining by cytofluorometry (reference value: 18.0 %); assay type: functional, cell-based; summary of the method: as §1
[51] = system: MDA-MB-468; assay: Cytotoxicity against human MDA-MB-468 cells after 48 hrs by sulforhodamine B assay; assay type: functional; conditions: MDA-MB-468, 48 h
[52] = Cell cycle arrest in mouse DA1-3b cells assessed as accumulation at G2/M phase after 24 hrs using propidium iodide staining by cytofluorometry; assay type: functional, cell-based; summary of the method: as §1

Compound: COc1ccc(C(=O)c2cc(OC)c(OC)c(OC)c2)c(OC)c1O
- GI50 [1]: 19.9 nM
- Activity [2]: 21.5%
- GI50 [3]: 46.9 nM
- GI50 [4]: 2720 nM
- GI50 [5]: 15.9 nM
- Activity [6]: 11.6%
- Activity [7]: 17.5%
- GI50 [8]: 89.6 nM
- GI50 [9]: < 10 nM
- Activity [10]: 24.7%
- Activity [11]: 30%
- GI50 [12]: 48.9 nM
- GI50 [13]: < 10 nM
- GI50 [14]: 20.9 nM
- GI50 [15]: < 10 nM
- GI50 [16]: 211 nM
- Activity [17]: 11.8%
- GI50 [18]: 22.2 nM
- GI50 [19]: 50.7 nM
- GI50 [20]: < 10 nM
- IC50 [21]: 3200 nM
- GI50 [22]: 9460 nM
- GI50 [23]: 611 nM
- GI50 [24]: 24.6 nM
- Activity [25]: 25.3%
- GI50 [26]: 27.3 nM
- GI50 [27]: 6200 nM
- Activity [28]: 36.5%
- GI50 [29]: < 10 nM
- GI50 [30]: < 10 nM
- GI50 [31]: 28.8 nM
- Activity [32]: 47.2%
- Activity [33]: 26.1%
- GI50 [34]: 10.6 nM
- GI50 [35]: 120 nM
- GI50 [36]: 41.3 nM
- GI50 [37]: 26.4 nM
- GI50 [38]: 23.5 nM
- Activity [39]: 13.1%
- GI50 [40]: 26.6 nM
- GI50 [41]: 41.3 nM
- GI50 [42]: < 10 nM
- GI50 [43]: 73 nM
- GI50 [44]: 15.1 nM
- GI50 [45]: 21.1 nM
- GI50 [46]: 32 nM
- GI50 [47]: < 10 nM
- GI50 [48]: 651 nM
- GI50 [49]: 3460 nM
- Activity [50]: 32.9%
- GI50 [51]: 249 nM
- Activity [52]: Dose-dependent effect
